From ChEMBL document CHEMBL5036308, “Chiral Alkyl Groups at Position 3(1') of Pyropheophorbide-a Specify Uptake and Retention by Tumor Cells and Are Essential for Effective Photodynamic Therapy” (J Med Chem, 2021)
Active and inactive are the calls of the source. No cut-off for these calls is given here.

How the values were obtained:
[1] = Drug uptake in human HN-143-T-EC cells assessed as drug retention in mitochondria measured after 72 hrs chase period by fluorescent microscopy; assay type: ADME
[2] = Drug uptake in human HN-143-T-EC cells assessed as drug retention in endoplasmic reticulum measured after 72 hrs by fluorescent microscopy; assay type: ADME, cell-based
[3] = Drug uptake in human HN-143 T-EC cells assessed as drug retention at 1600 nM incubated for 24 hrs in presence of 10% fetal bovine serum measured after 72 hrs chase period by fluorescent microscopy imaging based analysis; assay type: ADME, cell-based; details: 1.6 µM
How it was run: (§1)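 Cells incubated 24 h in medium with 10% serum and 1600 nM PS, then chased in PS-free medium for up to 72 h with daily medium changes. Cellular PS was measured daily by fluorescence microscopy; net fluorescence intensity per full image frame was quantified in arbitrary units.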

[4] = Drug uptake in human HN-143 T-EC cells assessed as drug retention at 1600 nM incubated for 24 hrs in presence of 10% fetal bovine by fluorescent microscopy imaging based analysis; assay type: ADME, cell-based; details: 1.6 µM; how it was run: as §1
[5] = Drug uptake in human FaDu-124 cell membrane assessed as drug internalization at 1600 nM incubated for 30 mins at 37 degC; assay type: ADME, cell-based; details: fadu-124, 0.5 h, 1.6 µM
How it was run: (§2)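 FaDu-124 cells, 30 min on ice in serum-free DMEM with 1600 nM PS, then cell-associated fluorescence imaged. For diffusion into cells, cultures were then held 30 min at 37°C in fresh serum-free medium and imaged again.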

FaDu-124 = test: Binding affinity to human FaDu-124 cell membrane surface measured at 1600 nM incubated for 30 mins at 0 degC; assay type: tissue-based; how it was run: as §2
[6] = Drug uptake in human HN-T1 cells assessed as drug internalization at 1600 nM incubated for 24 hrs in presence of 10% fetal bovine serum measured after 24 hrs chase period by fluorescent microscopy; assay type: ADME, cell-based; details: hnt1, 24 h, 1.6 µM
[7] = Lipophilicity, logP of the compound; assay type: physicochemical; details: octanol/water
HN-143 T-EC = test: Binding affinity to human HN-143 T-EC cell membrane surface measured at 1600 nM incubated for 30 min; assay type: tissue-based
TEC1-2 = test: Binding affinity to human TEC1-2 cell plasma membrane assessed as drug retention at 1600 nM incubated for 24 hrs in presence of 10% fetal bovine serum measured after 48 hrs chase period by fluorescent microscopy; assay type: cell membranes
HNT1 = test: Binding affinity to human HNT1 cell plasma membrane with CFSE-labeled HN-87 T-Fb assessed as drug retention at 1600 nM incubated for 24 hrs in presence of 10% fetal bovine serum measured after 24 hrs chase period by fluorescent microscopy; assay type: cell membranes
How it was run: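 HNT1 cells (p 72) co-cultured on collagen-1 with CFSE-stained HN-87 T-Fb fibroblasts (added to 24 h-old tumor cultures, grown 3–7 days to confluence). Treated 24 h with DMEM + 10% FBS and 1600 nM PS, chased 24 h in DMEM + 10% FBS, then fluorescence imaged under identical conditions.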

[8] = Solubility of the compound; assay type: physicochemical
[9] = Drug uptake in human HNT1 cells assessed as drug retention at 1600 nM incubated for 24 hrs in presence of 10% fetal bovine serum measured after 24 hrs chase period by fluorescent microscopy; assay type: ADME, cell-based; details: hnt1, 24 h, 1.6 µM
[10] = Drug uptake in human HN-85 T-EC cells assessed as drug retention at 1600 nM incubated for 24 hrs in presence of 10% fetal bovine serum measured after 24 hrs chase period by fluorescent microscopy; assay type: ADME, cell-based; details: 1.6 µM
[11] = Drug uptake in human FaDu-124 cells assessed as drug retention at 1600 nM incubated for 24 hrs in presence of 10% fetal bovine serum measured after 48 hrs chase period by fluorescent microscopy; assay type: ADME, cell-based; details: fadu-124, 48 h, 1.6 µM
[12] = Drug uptake in human HNT1 cells with CFSE-labeled HN-101 T-Fb assessed as drug retention at 1600 nM incubated for 24 hrs in presence of 10% fetal bovine serum measured after 24 hrs chase period by fluorescent microscopy; assay type: ADME, cell-based; details: hnt1, 24 h, 1.6 µM
How it was run: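 Co-cultures of HNT1 cells (p 103) with CFSE-labeled HN-101 T-Fb on collagen-1 matrix; 24 h in DMEM + 10% FBS with 1600 nM PS, then 24 h chase in PS-free medium; cell-associated fluorescence imaged by microscopy.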

[13] = Drug uptake in human HN-T1 cells assessed as drug retention at 1600 nM incubated for 24 hrs in presence of 10% fetal bovine serum measured after 72 hrs chase period by fluorescent microscopy imaging based analysis; assay type: ADME, cell-based; details: hnt1, 72 h, 1.6 µM; how it was run: as §1
[14] = Drug uptake in human HN-90 T-EC cells assessed as drug retention at 1600 nM incubated for 24 hrs in presence of 10% fetal bovine serum measured after 72 hrs chase period by fluorescent microscopy imaging based analysis; assay type: ADME, cell-based; details: 1.6 µM; how it was run: as §1
[15] = Drug uptake in human FaDu clone 49 cells assessed as drug retention at 1600 nM incubated for 24 hrs in presence of 10% fetal bovine serum measured after 72 hrs chase period by fluorescent microscopy imaging based analysis; assay type: ADME, cell-based; details: fadu clone 49, 72 h, 1.6 µM; how it was run: as §1
[16] = Drug uptake in human HN-77 T-EC cells assessed as drug retention at 1600 nM incubated for 24 hrs in presence of 10% fetal bovine serum measured after 48 hrs chase period by fluorescent microscopy; assay type: ADME, cell-based; details: 1.6 µM
How it was run: (§3)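 Confluent cultures (e.g. HN-77 T-EC, p 13) incubated 24 h in RPMI + 10% FBS with 1600 nM PS, then 48 h chase in RPMI + 10% FBS. Fluorescence images recorded and net fluorescence intensity quantified.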

[17] = Drug uptake in human TEC-21 cells assessed as drug retention at 1600 nM incubated for 24 hrs in presence of 10% fetal bovine serum measured after72 hrs chase period by fluorescent microscopy imaging based analysis; assay type: ADME, cell-based; details: tec-21, 72 h, 1.6 µM; how it was run: as §1
[18] = Drug uptake in human HNT1 cells assessed as drug retention at 1600 nM incubated for 24 hrs in presence of 10% fetal bovine serum measured after 48 hrs chase period by fluorescent microscopy; assay type: ADME, cell-based; details: hnt1, 48 h, 1.6 µM
[19] = Drug uptake in human HN-142 T-EC cells assessed as drug retention at 1600 nM incubated for 24 hrs in presence of 10% fetal bovine serum measured after 48 hrs chase period by fluorescent microscopy; assay type: ADME, cell-based; details: 1.6 µM; how it was run: as §3
[20] = Drug uptake in human L237 cells assessed as drug retention at 1600 nM incubated for 24 hrs in presence of 10% fetal bovine serum measured after 48 hrs chase period by fluorescent microscopy; assay type: ADME, cell-based; details: l237, 48 h, 1.6 µM; how it was run: as §3
[21] = Photoreactivation in human TEC21 cells assessed as STAT3cross-linking in presence of 10% fetal bovine serum under 665 nm light for 9 mins measured after 24 hrs by immune blot analysis; assay type: cell-based; details: tec-21, 0.15 h
How it was run: (§4)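 TEC-21 cells (p 8) treated 24 h in RPMI + 10% FBS with PS, imaged, chased 48 h in RPMI + 10% FBS, then irradiated 9 min with 665 nm light (6 mW/cm²). Cells were extracted immediately and immunoblotted for STAT3 crosslinking, EGFR and phospho-p38 MAPK.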

[22] = Drug uptake in human TEC-1 cells assessed as drug retention at 1600 nM incubated for 24 hrs in presence of 10% fetal bovine serum measured after 48 hrs chase period by fluorescent microscopy; assay type: ADME, cell-based; details: tec-1, 48 h, 1.6 µM; how it was run: as §3
[23] = Drug uptake in human HN-143 T-EC cells assessed as slow release by measuring drug retention at 1600 nM incubated for 24 hrs in presence of 10% fetal bovine serum measured after 48 hrs chase period by fluorescent microscopy imaging based analysis; assay type: ADME, cell-based; details: 1.6 µM; how it was run: as §1
[24] = Photoreactivation in human HN-85 T-EC cells at 100 to 400 nM in presence of 10% fetal bovine serum under 3 J/cm^2 light for 9 mins measured after 24 hrs by Western blotting analysis; details: 0.15 h, 0.4 µM
[25] = Photoreactivation in human TEC21 cells in presence of 10% fetal bovine serum under 665 nm light for 9 mins measured after 24 hrs by immune blot analysis; assay type: cell-based; details: tec-21, 24 h; how it was run: as §4

CCCCCCOC(CCC)c1c(C)c2cc3nc(c4c5[nH]c(cc6nc(cc1[nH]2)C(C)=C6CC)c(C)c5C(=O)C4)[C@@H](CCC(=O)OC)C3C (some centres not stated)
Drug uptake [1]: Active | Drug uptake [2]: Active | Drug uptake [3]: Active

CCCCCCSC(C)c1c(C)c2cc3nc(c4c5[nH]c(cc6nc(cc1[nH]2)C(C)=C6CC)c(C)c5C(=O)C4)[C@@H](CCC(=O)O)C3C (some centres not stated)
Drug uptake [4]: Active | Drug uptake [3]: Active | Drug uptake [5]: Active | Activity (FaDu-124): Active

CCCCc1c(C)c2cc3nc(c4c5[nH]c(cc6nc(cc1[nH]2)C(C)=C6CC)c(C)c5C(=O)C4)[C@@H](CCC(=O)O)C3C (some centres not stated)
Drug uptake [6]: Active

CCCCCCOC(CCC)c1c(C)c2cc3nc(c4c5[nH]c(cc6nc(cc1[nH]2)C(C)=C6CC)c(C)c5C(=O)C4)[C@@H](CCC(=O)O)C3C (some centres not stated)
Drug uptake [4]: Active | Drug uptake [1]: Active | Drug uptake [2]: Active | Drug uptake [3]: Active | logP [7]: 6.01

CCCCCCOCc1c(C)c2cc3nc(c4c5[nH]c(cc6nc(cc1[nH]2)C(C)=C6CC)c(C)c5C(=O)C4)[C@@H](CCC(=O)O)C3C (some centres not stated)
Activity (HN-143 T-EC): Active

CCCCCCOCc1c(C)c2cc3nc(c4c5[nH]c(cc6nc(cc1[nH]2)C(C)=C6CC)c(C)c5C(=O)C4)[C@@H](CCC(=O)OC)C3C (some centres not stated)
Activity (TEC1-2): inactive | Activity (HNT1): inactive

C=Cc1c(C)c2cc3nc(c4c5[nH]c(cc6nc(cc1[nH]2)C(C)=C6CC)c(C)c5C(=O)C4)[C@@H](CCC(=O)O)C3C (some centres not stated)
Activity (FaDu-124): inactive

CCCCCCCCc1c(C)c2cc3nc(c4c5[nH]c(cc6nc(cc1[nH]2)C(C)=C6CC)c(C)c5C(=O)C4)[C@@H](CCC(=O)O)C3C (some centres not stated)
Drug uptake [4]: Not Active | solubility [8]: Soluble | Drug uptake [3]: Active

CCCCC(C)OC(C)c1c(C)c2cc3nc(c4c5[nH]c(cc6nc(cc1[nH]2)C(C)=C6CC)c(C)c5C(=O)C4)[C@@H](CCC(=O)O)C3C (some centres not stated)
Drug uptake [4]: Active | Drug uptake [1]: Active | Activity (HN-143 T-EC): Active | Drug uptake [2]: Active | Drug uptake [3]: Active | Drug uptake [9]: Active | Drug uptake [10]: Not Active

CCCCC(C)OCc1c(C)c2cc3nc(c4c5[nH]c(cc6nc(cc1[nH]2)C(C)=C6CC)c(C)c5C(=O)C4)[C@@H](CCC(=O)OC)C3C (some centres not stated)
Activity (TEC1-2): inactive | Activity (HNT1): inactive

CCCCCCOC(C)c1c(C)c2cc3nc(c4c5[nH]c(cc6nc(cc1[nH]2)C(C)=C6CC)c(C)c5C(=O)C4)[C@@H](CCC(=O)O)C3C (some centres not stated)
Drug uptake [4]: Active | Drug uptake [1]: Active | Drug uptake [11]: Not Active | Drug uptake [3]: Active | Drug uptake [12]: Active | Drug uptake [13]: Active | logP [7]: 6.01 | Drug uptake [9]: Not Active | Drug uptake [5]: Active | Drug uptake [14]: Active | Activity (FaDu-124): Active | Drug uptake [15]: Active | Drug uptake [16]: Not Active | Drug uptake [17]: Active | Drug uptake [18]: Not Active | Drug uptake [19]: Not Active | Drug uptake [20]: Not Active | Activity [21]: 0.4% | Drug uptake [22]: Not Active

CCCCCCSC(C)c1c(C)c2cc3nc(c4c5[nH]c(cc6nc(cc1[nH]2)C(C)=C6CC)c(C)c5C(=O)C4)[C@@H](CCC(=O)OC)C3C (some centres not stated)
Drug uptake [3]: Active | Drug uptake [5]: Active | Activity (FaDu-124): Active

CCCCCCOC(C)c1c(C)c2cc3nc(c4c5[nH]c(cc6nc(cc1[nH]2)C(C)=C6CC)c(C)c5C(=O)C4)[C@@H](CCC(=O)OC)C3C (some centres not stated)
Drug uptake [1]: Active | Drug uptake [2]: Active | Drug uptake [3]: Active | Drug uptake [5]: Active | Activity (FaDu-124): Active

CCCCC(C)OC(C)c1c(C)c2cc3nc(c4c5[nH]c(cc6nc(cc1[nH]2)C(C)=C6CC)c(C)c5C(=O)C4)[C@@H](CCC(=O)OC)C3C (some centres not stated)
Drug uptake [1]: Active | Drug uptake [2]: Active | Drug uptake [3]: Active | Drug uptake [23]: Active | Drug metabolism [24]: Metabolite_Detected | Drug uptake [10]: Not Active

CCCCOC(CCC)c1c(C)c2cc3nc(c4c5[nH]c(cc6nc(cc1[nH]2)C(C)=C6CC)c(C)c5C(=O)C4)[C@@H](CCC(=O)OC)C3C (some centres not stated)
Drug uptake [1]: Active | Drug uptake [2]: Active | Drug uptake [3]: Active

CCCCC(C)OCc1c(C)c2cc3nc(c4c5[nH]c(cc6nc(cc1[nH]2)C(C)=C6CC)c(C)c5C(=O)C4)[C@@H](CCC(=O)O)C3C (some centres not stated)
Drug uptake [4]: Active | Activity (HN-143 T-EC): Active | Drug metabolism [25]: Metabolite_Detected | Drug uptake [3]: Active | Drug uptake [9]: Active | Activity [21]: 0.2%

CCCCc1c(C)c2cc3nc(c4c5[nH]c(cc6nc(cc1[nH]2)C(C)=C6CC)c(C)c5C(=O)C4)[C@@H](CCC(=O)OC)C3C (some centres not stated)
Drug uptake [6]: Active
